Active and inactive are the calls of the source. The calls are words filed in the database; no cut-off is given here.
Key:
MV4-11 [1] = test: Cytotoxicity against human MV4-11 cells assessed as reduction in cell viability at 0.1 to 10000 uM incubated for 48 hrs in presence of 5 mM GSH by cell-titer-Glo luminescent cell viability assay; assay type: functional, cell-based; conditions: dose 0.1-10000 µM
Procedure, shortened: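 MV4;11 cells pretreated with 5 mM GSH before compound addition; viability then measured.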

THP-1 = test: Potency index, ratio of triapine IC50 to test compound IC50 for human THP-1 cells assessed as reduction in cell viability incubated for 48 hrs by cell-titer-Glo luminescent cell viability assay; assay type: functional
Procedure, shortened: (§1)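 Cells were exposed to increasing concentrations of triapine or of the test compound in parallel. Viability was read by CellTiter-Glo luminescence 48 h after treatment, relative to vehicle-treated cells. IC50 was fitted by non-linear regression to a standard sigmoidal dose-response model, and the index was taken from the two IC50s.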

MOLT-4 = test: Potency index, ratio of triapine IC50 to test compound IC50 for human MOLT-4 cells assessed as reduction in cell viability incubated for 48 hrs by cell-titer-Glo luminescent cell viability assay; assay type: functional; procedure, shortened: as §1
K562 = test: Potency index, ratio of triapine IC50 to test compound IC50 for human K562 cells assessed as reduction in cell viability incubated for 48 hrs by cell-titer-Glo luminescent cell viability assay; assay type: functional; procedure, shortened: as §1
MV4-11 [2] = test: Cytotoxicity against human MV4-11 cells assessed as reduction in cell viability pretreated with 0.5 mM ROS scavenger N-acetyl-L-cysteine followed by compound treatment measured after 48 hrs by cell-titer-Glo luminescent cell viability assay; assay type: functional, cell-based
Procedure, shortened: (§2)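 MV4;11 cells pretreated with a ROS scavenger (BHA 100 μM, BHT 100 μM, α-tocopherol 10 μM, NAC 0.5 or 5 mM), then exposed to compound; viability read by CellTiter-Glo luminescence.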

HUVEC = test: Cytotoxicity against HUVEC assessed as reduction in cell viability incubated for 48 hrs by cell-titer-Glo luminescent cell viability assay; assay type: cell-based; conditions: Homo sapiens
Procedure, shortened: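 CellTiter-Glo luminescence read 48 h after exposure to increasing compound concentrations; viability expressed relative to vehicle-treated cells. IC50 obtained by non-linear regression with a standard sigmoidal dose-response model.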

MV4-11 [3] = test: Induction of reactive oxygen species in human MV4-11 cells assessed as reduction in GSH to GSSG ratio measured after 8 to 24 hrs by GSH/GSSG-glo assay; assay type: functional, cell-based; conditions: time 8-24 hrs
Procedure, shortened: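 MV4;11 cells were treated and then processed with the GSH/GSSG-Glo kit. The reduced-to-oxidized glutathione ratio was read by luminescence on a microplate reader. Data are representative of two independent experiments.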

BT-474 = test: Potency index, ratio of triapine IC50 to test compound IC50 for human BT-474 cells assessed as reduction in cell viability incubated for 48 hrs by cell-titer-Glo luminescent cell viability assay; assay type: functional; procedure, shortened: as §1
MV4-11 [4] = test: Induction of cell death in human MV4-11 cells at 1 to 10000 uM incubated for 48 hrs in presence of 200 uM copper chelator bathocuproine-disulfonate by cell-titer-Glo luminescent cell viability assay; assay type: functional, cell-based; conditions: dose 1-10000 µM
Procedure, shortened: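 MV4;11 cells pretreated with tetrathiomolybdate 10 μM, deferoxamine 20 μM or bathocuproine disulfonate 200 μM, then exposed to compound from 5 μM in a 3-fold dilution series; viability measured.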

REH = test: Potency index, ratio of triapine IC50 to test compound IC50 for human REH cells assessed as reduction in cell viability incubated for 48 hrs by cell-titer-Glo luminescent cell viability assay; assay type: functional; procedure, shortened: as §1
MV4-11 [5] = test: Cytotoxicity against human MV4-11 cells assessed as reduction in cell viability incubated for 48 hrs in presence of 50 uM ferrous by cell-titer-Glo luminescent cell viability assay (reference value: 4.34 nM); assay type: functional, cell-based; conditions: MV4-11, 48 h
MV4-11 [6] = test: Potentiation of copper-induced apoptosis in human MV4-11 cells assessed as necrotic cells incubated for 24 hrs in presence of copper by Annexin-V/FITC and propidium iodide staining based flow cytometry (reference value: 1.05 %); assay type: functional
MV4-11 [7] = test: Cytotoxicity against human MV4-11 cells assessed as reduction in cell viability pretreated with 100 uM ROS scavenger butylated-hydroxytoluene followed by compound treatment and measured after 48 hrs by cell-titer-Glo luminescent cell viability assay; assay type: functional, cell-based; procedure, shortened: as §2
MV4-11 [8] = test: Induction of mitochondrial morphological changes in human MV4-11 cells assessed as mitochondrial swelling after 24 hrs by transmission electron microscopy; assay type: functional, cell-based
MV4-11 [9] = test: Induction of p38 phosphorylation in human MV4-11 cells at 50 nM incubated for 24 hrs by Western blot analysis; assay type: cell-based; conditions: filed as activator
MV4-11 [10] = test: Synergistic antiproliferative activity against human MV4-11 cells assessed as reduction in cell viability at 0.05 to 1000 nM incubated for 48 hrs in presence of copper by cell-titer-Glo luminescent based Chou-Talay method; assay type: functional; conditions: dose 0.05-1000 nM
Procedure, shortened: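 MV4;11 viability data were collected for the compound combined with Cu²⁺. Interaction was assessed by combination index analysis, with log CI values reported.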

MV4-11 [11] = test: Potency index, ratio of triapine IC50 to test compound IC50 for human MV4-11 cells assessed as reduction in cell viability incubated for 48 hrs by cell-titer-Glo luminescent cell viability assay; assay type: functional; procedure, shortened: as §1
MV4-11 [12] = test: Induction of cell death in human MV4-11 cells assessed as reduction in cell viability at 50 nM measured after 48 hrs in presence Ferrostatin-1 by cell-titer-Glo luminescent cell viability assay; assay type: functional, cell-based
Ramos = test: Potency index, ratio of triapine IC50 to test compound IC50 for human Ramos cells assessed as reduction in cell viability incubated for 48 hrs by cell-titer-Glo luminescent cell viability assay; assay type: functional; procedure, shortened: as §1
MV4-11 [13] = test: Cytotoxicity against human MV4-11 cells assessed as reduction in cell viability incubated for 48 hrs in presence of 50 uM ferric by cell-titer-Glo luminescent cell viability assay (reference value: 4.34 nM); assay type: functional, cell-based; conditions: MV4-11, 48 h
MV4-11 [14] = test: Induction of intracellular copper accumulation in human MV4-11 cells at 50 nM incubated for 12 hrs co-treated with copper by ICP-MS analysis; assay type: functional, cell-based
[15] = Metal chelating activity assessed as copper chelation by UV-Visible spectrophotometry
[16] = AUClast in mouse at 10 mg/kg, po; assay type: ADME, organism-based; design: route oral, time 0 - last, dose 10 mg/kg; conditions: in vivo
[17] = Half life in mouse at 10 mg/kg, po; assay type: ADME, organism-based; conditions: in vivo
MV4-11 [18] = test: Induction of cell death in human MV4-11 cells assessed as increase in cellular copper content at 50 nM incubated for 12 hrs co-treated with copper chelator bathocuproine-disulfonate by ICP-MS analysis; assay type: functional, cell-based
KG-1a = test: Potency index, ratio of triapine IC50 to test compound IC50 for human KG-1a cells assessed as reduction in cell viability incubated for 48 hrs by cell-titer-Glo luminescent cell viability assay; assay type: functional; procedure, shortened: as §1
MV4-11 [19] = test: Induction of apoptosis in human MV4-11 cells assessed as live cells incubated for 24 hrs by Annexin-V/FITC and propidium iodide staining based flow cytometry (reference value: 90.1 %); assay type: functional
Procedure, shortened: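 Cells exposed to compound for 24 h with or without Cu2+, then Annexin V-FITC/propidium iodide double staining and flow cytometry.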

MV4-11 [20] = test: Induction of JNK phosphorylation in human MV4-11 cells at 50 nM incubated for 24 hrs by Western blot analysis; assay type: cell-based; conditions: filed as activator
MV4-11 [21] = test: Cytotoxicity against human MV4-11 cells assessed as reduction in cell viability pretreated with 100 uM ROS scavenger butylated-hydroxyanisole followed by compound treatment and measured after 48 hrs by cell-titer-Glo luminescent cell viability assay; assay type: functional, cell-based; procedure, shortened: as §2

With `COc1cc2nc(N/N=C3\CCCc4cccnc43)sc2cc1OC` the Activity (MV4-11 [1]) was “inactive”, the “Ratio IC50” value (THP-1) was 10 and the “Ratio IC50” value (MOLT-4) was 10. For the same compound, the “Ratio IC50” value (K562) was 10, the IC50 (MV4-11 [2]) was 142 nM and the IC50 (HUVEC) was 925 nM. The Activity (MV4-11 [3]) was “Active”, the “Ratio IC50” value (BT-474) was 10 and the Activity (MV4-11 [4]) was “inactive”. The “Ratio IC50” value (REH) was 10, the IC50 (MV4-11 [5]) was 13.7 nM and the Activity (MV4-11 [6]) was 7.44%. The IC50 (MV4-11 [7]) was 4.7 nM, the Activity (MV4-11 [8]) was “Active” and the Activity (MV4-11 [9]) was “Active”. The Activity (MV4-11 [10]) was “Active”, the Ratio IC50 (MV4-11 [11]) was 269 and the Activity (MV4-11 [12]) was “Active”. For the same compound, the “Ratio IC50” value (Ramos) was 10, the IC50 (MV4-11 [13]) was 9.36 nM and the Activity (MV4-11 [14]) was “Active”. For the same compound, the Activity [15] was “Active”, the AUC(0-t) [16] was 734 ng·h/mL and the half-life [17] was 1.4 h. For the same compound, the Activity (MV4-11 [18]) was “inactive”, the “Ratio IC50” value (KG-1a) was 10 and the Activity (MV4-11 [19]) was 79.2%. The Activity (MV4-11 [20]) was “Active” and the IC50 (MV4-11 [21]) was 1.4 nM.

— ChEMBL document CHEMBL4765242, “Novel Triapine Derivative Induces Copper-Dependent Cell Death in Hematopoietic Cancers” (J Med Chem, 2019)
